Laboratory results reported in ChEMBL document CHEMBL3992558, “Benzimidazole inhibitors from the Niclosamide chemotype inhibit Wnt/β-catenin signaling with selectivity over effects on ATP homeostasis” (Bioorg Med Chem, 2017).
pEC50, pIC50: −log10 of the molar value. Blank lines part the entries; values can stand above or below the compound they belong to. Calls of active or inactive are those of the source. The calls are words filed in the database; no cut-off is given here.

How the values were obtained:
[1] = (§1) Inhibition of Wnt/beta-catenin signaling (unknown origin) expressed in HEK293 cells assessed as inhibition of Wnt3A-stimulated beta-catenin response transcription after 6 hrs by TOPflash dual luciferase reporter gene assay; format: cell-based; details: Homo sapiens, HEK293, 6 h
Summary of the method: (§2)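 HEK293 cells stably carrying p8xTOPFlash and Renilla pRL-TK were seeded at confluency and given Wnt-3A conditioned medium (from L Wnt-3A cells) containing compound, 0.04–10 μM, or DMSO for 6 h. Lysates were read by dual-luciferase assay. The DMSO/Wnt3A signal was set as 100%, and curves were fit (mean ± SEM, n ≥ 3). Percent inhibition at 10 μM was reported where no IC50 could be fitted.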

Homo sapiens [2] = organism: Homo sapiens; assay: Inhibition of Wnt/beta-catenin signaling in human U2OS cells expressing GFP-fused Fzd1 assessed as GFP-Fzd1 internalization by measuring number of punctate formed at 12.5 uM after 6 hrs by confocal microscopic method; format: cell-based
Summary of the method: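 U2OS cells stably expressing Frizzled1-GFP were plated in confocal dishes for 24 h, then treated with 12.5 μM compound in DMSO or DMSO for 6 h at 37°C and fixed in 4% paraformaldehyde. Confocal images (488-nm excitation) were read twice, blinded, and punctate was scored versus control on a 0–5 scale (0, 1, 3, 5).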

Homo sapiens [3] = organism: Homo sapiens; assay: Inhibition of Wnt/beta-catenin signaling in human SW480 cells assessed as downregulation of cytosolic beta-catenin protein expression at 5 uM after 18 hrs by Western blot method; format: cell-based
Summary of the method: (§3)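 HCT-116 (McCoy's 5A) or SW480 (MEM) cells, each with 10% FBS, were grown 48 h on poly-D-lysine-coated wells to 60–80% confluency. Fresh medium with compound or DMSO (0.1% final) was added for 18 h. Cytosolic fractions (β-catenin, Axin2) were isolated with hypotonic buffer, or whole cells were lysed in Laemmli buffer (c-Myc, Cyclin D1, Survivin). Immunoblots used β-actin as loading control.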

Homo sapiens [4] = organism: Homo sapiens; assay: Inhibition of Wnt/beta-catenin signaling in human HCT116 cells assessed as downregulation of cytosolic beta-catenin protein expression at 5 uM after 18 hrs by Western blot method; format: cell-based; summary of the method: as §3
HCT-116 [5] = assay: Effect on ATP homeostasis in human HCT116 cells assessed as reduction in ATP level at 0.16 uM after 3 hrs in absence of glucose by ATP bioluminescent assay; format: ADME, cell-based; details: hct-116, 3 h
Homo sapiens [6] = organism: Homo sapiens; assay: as §1; format: cell-based; summary of the method: as §2
Homo sapiens [7] = organism: Homo sapiens; assay: Inhibition of Wnt/beta-catenin signaling in human SW480 cells assessed as downregulation of c-Myc protein expression at 5 uM after 18 hrs by Western blot method; format: cell-based; summary of the method: as §3
HCT-116 [8] = assay: Effect on ATP homeostasis in human HCT116 cells assessed as reduction in ATP level after 3 hrs in absence of glucose by ATP bioluminescent assay; format: ADME, cell-based; details: for Activity: human, hct-116, 3 h; for pIC50: Homo sapiens, HCT-116, 3 h
Summary of the method: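 HCT-116 cells attached overnight on poly-D-lysine plates in McCoy's 5A/10% FBS, then switched to glucose-free DMEM with 2mM sodium pyruvate and 2mM L-glutamine containing compound (0.1% final DMSO). After 3 h at 37°C, 5% CO2, cells were lysed in Somatic Cell ATP Releasing Reagent and ATP was read by luciferase bioluminescence, normalized to DMSO control.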

HCT-116 [9] = assay: Effect on ATP homeostasis in human HCT116 cells assessed as reduction in ATP level at 0.5 to 2 uM after 3 hrs in glucose supplemented media by ATP bioluminescent assay; format: ADME, cell-based; details: hct-116, 3 h
Summary of the method: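 HCT-116 cells attached overnight on poly-D-lysine plates, then treated 3 h at 37°C in DMEM with 2mM sodium pyruvate, 2mM L-glutamine and 5mM glucose (0.1% final DMSO). ATP was read by luciferase bioluminescence after lysis with Somatic Cell ATP Releasing Reagent, normalized to DMSO control.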

Homo sapiens [10] = organism: Homo sapiens; assay: Inhibition of Wnt/beta-catenin signaling in human HCT116 cells assessed as downregulation of survivin protein expression at 5 uM after 18 hrs by Western blot method; format: cell-based; summary of the method: as §3
Homo sapiens [11] = organism: Homo sapiens; assay: Inhibition of Wnt/beta-catenin signaling in human HCT116 cells assessed as downregulation of c-Myc protein expression at 5 uM after 18 hrs by Western blot method; format: cell-based; summary of the method: as §3
Homo sapiens [12] = organism: Homo sapiens; assay: Inhibition of Wnt/beta-catenin signaling in human HCT116 cells assessed as downregulation of cytosolic Axin2 protein expression at 5 uM after 18 hrs by Western blot method; format: cell-based; summary of the method: as §3
Homo sapiens [13] = organism: Homo sapiens; assay: Inhibition of Wnt/beta-catenin signaling in human SW480 cells assessed as downregulation of Cyclin D1 protein expression at 5 uM after 18 hrs by Western blot method; format: cell-based; summary of the method: as §3
Homo sapiens [14] = organism: Homo sapiens; assay: Inhibition of Wnt/beta-catenin signaling in human HCT116 cells assessed as downregulation of Cyclin D1 protein expression at 5 uM after 18 hrs by Western blot method; format: cell-based; summary of the method: as §3
Homo sapiens [15] = organism: Homo sapiens; assay: Inhibition of Wnt/beta-catenin signaling (unknown origin) expressed in HEK293 cells assessed as inhibition of Wnt3A-stimulated beta-catenin response transcription at 0.16 uM after 6 hrs by TOPflash dual luciferase reporter gene assay relative to control; format: cell-based
Summary of the method: (§4)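 TOPFlash/Renilla stable HEK293 cells were split from the same batch as parallel ATP assay plates, attached overnight, then treated 6 h with compound in Wnt-3A conditioned medium. Dual-luciferase read-out was taken relative to the DMSO control. Three separate experiments used different cell batches.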

Homo sapiens [16] = organism: Homo sapiens; assay: Inhibition of Wnt/beta-catenin signaling in human SW480 cells assessed as downregulation of survivin protein expression at 5 uM after 18 hrs by Western blot method; format: cell-based; summary of the method: as §3
Homo sapiens [17] = organism: Homo sapiens; assay: Inhibition of Wnt/beta-catenin signaling in human SW480 cells assessed as downregulation of cytosolic Axin2 protein expression at 5 uM after 18 hrs by Western blot method; format: cell-based; summary of the method: as §3
HEK293 (Homo sapiens) = assay: Effect on ATP homeostasis in human HEK293 cells assessed as reduction in ATP level after 3 hrs in absence of glucose by ATP bioluminescent assay; details: HEK293, 3 h
Homo sapiens [18] = organism: Homo sapiens; assay: Inhibition of Wnt/beta-catenin signaling (unknown origin) expressed in HEK293 cells assessed as inhibition of Wnt3A-stimulated beta-catenin response transcription at 10 uM after 6 hrs by TOPflash dual luciferase reporter gene assay relative to control; format: cell-based; summary of the method: as §2
HCT-116 [19] = assay: Effect on ATP homeostasis in human HCT116 cells assessed as reduction in ATP level at 2 uM after 3 hrs in glucose supplemented media by ATP bioluminescent assay; details: hct-116, 3 h
Homo sapiens [20] = organism: Homo sapiens; assay: Inhibition of Wnt/beta-catenin signaling (unknown origin) expressed in HEK293 cells assessed as inhibition of Wnt3A-stimulated beta-catenin response transcription at 0.63 uM after 6 hrs by TOPflash dual luciferase reporter gene assay relative to control; format: cell-based; summary of the method: as §4
HCT-116 [21] = assay: Effect on ATP homeostasis in human HCT116 cells assessed as reduction in ATP level at 0.63 uM after 3 hrs in absence of glucose by ATP bioluminescent assay; format: ADME, cell-based; details: hct-116, 3 h

SMILES: O=S(=O)(Nc1ccccc1-c1nc2cc(C(F)(F)F)ccc2[nH]1)c1c(F)cccc1F
- Activity (Homo sapiens [2]): 0
- inhibition (Homo sapiens [18]): 8%

SMILES: CC[C@H]1/C=C/C=C/C[C@@H](C)[C@H](O)[C@@](C)(O)C(=O)[C@@H](C)[C@H](O)[C@@H](C)C(=O)[C@@H](C)[C@H](O)[C@@H](C)/C=C/C(=O)O[C@@H]2[C@H](C)[C@H](CC1)O[C@]1(CC[C@H](C)[C@H](C[C@@H](C)O)O1)[C@H]2C [OLIGOMYCIN]
- Activity (HCT-116 [19]): Toxic

SMILES: O=[N+]([O-])c1ccc2nc(-c3ccccc3O)[nH]c2c1
- pIC50 [1]: 5.35
- Activity (Homo sapiens [2]): 0

SMILES: Cc1ccc(S(=O)(=O)Nc2ccc(Cl)cc2C(=O)Nc2ccc([N+](=O)[O-])cc2Cl)cc1
- pIC50 [1]: 5.82
- pIC50 (HCT-116 [8]): > 6.60
- Activity (Homo sapiens [2]): 3

SMILES: N#CC(C#N)=NNc1ccc(OC(F)(F)F)cc1
- Activity (HCT-116 [19]): Toxic

SMILES: Cc1ccc(S(=O)(=O)Nc2ccc(Cl)cc2-c2nc3cc([N+](=O)[O-])ccc3[nH]2)cc1
- Activity (Homo sapiens [2]): 0
- inhibition (Homo sapiens [18]): 48%

Now from value to compound, other results behind:

- pIC50 [1]: 5.12
SMILES: Oc1ccc(Cl)cc1-c1nc2cc(F)ccc2[nH]1
- Activity (Homo sapiens [2]): 0

- pIC50 [1]: 6.57 to 6.64
- Activity (HCT-116 [8]): Dose-dependent effect
SMILES: Oc1ccc(Cl)cc1-c1nc2cc(C(F)(F)F)ccc2[nH]1
- inhibition (Homo sapiens [3]): Active
- inhibition (Homo sapiens [4]): Active
- Activity (HCT-116 [5]): Non-Toxic
- inhibition (Homo sapiens [6]): Dose-dependent effect
- inhibition (Homo sapiens [7]): Active
- Activity (HCT-116 [9]): Non-Toxic
- inhibition (Homo sapiens [10]): Active
- inhibition (Homo sapiens [11]): Active
- inhibition (Homo sapiens [12]): Active
- inhibition (Homo sapiens [13]): Active
- inhibition (Homo sapiens [14]): Active
- inhibition (Homo sapiens [15]): 40 to 50%
- inhibition (Homo sapiens [16]): Active
- Activity (Homo sapiens [2]): 3
- inhibition (Homo sapiens [17]): Active
- pEC50 (HEK293 (Homo sapiens)): ≤ 5.30

- pIC50 [1]: 5.38
SMILES: COc1ccc(O)c(-c2nc3cc([N+](=O)[O-])ccc3[nH]2)c1
- Activity (Homo sapiens [2]): 0

- pIC50 [1]: 5.77
SMILES: Cc1ccc(O)c(-c2nc3cc([N+](=O)[O-])ccc3[nH]2)c1
- Activity (HCT-116 [9]): Non-Toxic
- Activity (Homo sapiens [2]): 0

- pIC50 [1]: 5.94 to 6.21
- pIC50 (HCT-116 [8]): 5.22
- Activity (HCT-116 [8]): Dose-dependent effect
SMILES: O=[N+]([O-])c1ccc2[nH]c(-c3cc(F)ccc3O)nc2c1
- inhibition (Homo sapiens [3]): Active
- inhibition (Homo sapiens [20]): Active
- inhibition (Homo sapiens [4]): Active
- inhibition (Homo sapiens [6]): Dose-dependent effect
- inhibition (Homo sapiens [7]): Active
- Activity (HCT-116 [21]): Non-Toxic
- Activity (HCT-116 [9]): Non-Toxic
- inhibition (Homo sapiens [10]): Active
- inhibition (Homo sapiens [11]): Active
- inhibition (Homo sapiens [12]): Active
- inhibition (Homo sapiens [13]): Active
- inhibition (Homo sapiens [14]): Active
- inhibition (Homo sapiens [16]): Active
- Activity (Homo sapiens [2]): 2
- inhibition (Homo sapiens [17]): Active
- pEC50 (HEK293 (Homo sapiens)): < 5.30

- pIC50 [1]: 5.90
SMILES: COc1ccc2[nH]c(-c3cc(Cl)ccc3O)nc2c1
- Activity (Homo sapiens [2]): 0
